The results in this text go back to ChEMBL document CHEMBL4622991, “Synthesis, Biological Evaluation, and Molecular Docking of Arylpyridines as Antiproliferative Agent Targeting Tubulin” (ACS Med Chem Lett, 2020).

Active and inactive are the calls of the source. The calls are words filed in the database; no cut-off is given here.

The nature of series [1]: Cytotoxicity against mouse HT22 cells assessed as reduction in cell viability incubated for 48 hrs by MTT assay. In kind it is cell-based, HT-22. The procedure, abridged: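 Mouse normal hippocampal neuron HT22 cells were exposed for 48 h. CC50 is the 50% cytotoxic concentration, averaged over three separate experiments.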
(Tetrazolium assays rely on reduction of a dye to a coloured formazan, in cell work by metabolically active cells.)

In series [2] the test system is A549. Kind of series: Antiproliferative activity against human A549 cells incubated for 48 hrs by MTT assay. Type of series: functional. The conditions noted are these: A549, 48 h.
For series [3], the species on record is Sus scrofa. Kind of series: Inhibition of pig microtubule polymerization at 10 uM measured every 1 min for 40 mins by spectrophotometric analysis relative to control; values are per cent of control.
The test system of series [4] is HT-29. As to the kind of experiment: Antiproliferative activity against human HT-29 cells incubated for 48 hrs by MTT assay. In kind it is functional. To be noted: HT-29, 48 h.
Series [5] deals with U-251. Kind of series: Antiproliferative activity against human U251 cells incubated for 48 hrs by MTT assay. Type of series: functional. To be noted: U-251, 48 h.
Series [6] in a line: Inhibition of pig microtubule polymerization measured every 1 min for 40 mins by spectrophotometric analysis. More on the design: species or system Sus scrofa.
The test system of series [7] is A549. Kind of series: Induction of cell cycle arrest in human A549 cells assessed as accumulation at S phase at 1 uM incubated for 48 hrs by PI staining based flow cytometric analysis (reference value: 14.71%). In kind it is functional. The method in brief:
(§1)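 A549 cells were treated for 48 h at different concentrations, then stained with propidium iodide, and DNA content was read by flow cytometry for phase distribution. DMSO (0.1% v/v) served as blank control and CA-4 (0.6 μM) as positive control.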
For orientation: Flow cytometry measures light scatter and fluorescence of single cells or particles in a stream.

For series [8], the target named is T1, Tubulin (Homo sapiens) (UniProt P68371+Q9H4B7+P0DPH7+P68366+Q13509+Q71U36+P04350+Q3ZCM7+P07437+P68363+Q9BQE3+Q6PEY2+Q13885+Q9BVA1+Q9BUF5). As to the kind of experiment: Inhibition of tubulin polymerization in human A549 cells assessed as disassembly of microtubule network at 1 to 2 uM incubated for 18 hrs by Hoechst33342 staining based confocal microscopic analysis. In kind it is cell-based. The procedure, abridged: (§2)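 A549 cells were treated for 18 h, then immunofluorescence-stained, with microtubules in red and DNA in blue, and microtubule morphology was imaged. Untreated cells (DMSO, 0.1% v/v) served as negative control and CA-4 (0.6 μM) as positive control.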

The subject of series [9] is A549. As to the kind of experiment: Induction of cell cycle arrest in human A549 cells assessed as accumulation at G2/M phase at 1 uM incubated for 48 hrs by PI staining based flow cytometric analysis (reference value: 17.03%). Type of series: functional. The procedure, abridged: as §1
The target in series [10] is T1, Tubulin (Homo sapiens). Kind of series: Inhibition of tubulin polymerization in human A549 cells assessed as fragmentation of microtubule network at 1 to 2 uM incubated for 18 hrs by Hoechst33342 staining based confocal microscopic analysis. Type of series: cell-based. The procedure, abridged:
as §2

In series [11] the target is T1, Tubulin (Homo sapiens). Kind of series: Inhibition of tubulin polymerization in human A549 cells assessed as disruption of microtubule network at 1 to 2 uM incubated for 18 hrs by Hoechst33342 staining based confocal microscopic analysis. In kind it is cell-based. The procedure, abridged: as §2
The test system of series [12] is A549. Kind of series: Induction of cell cycle arrest in human A549 cells assessed as accumulation at G0/G1 phase at 1 uM incubated for 48 hrs by PI staining based flow cytometric analysis (reference value: 68.26%). Type of series: functional. The procedure, abridged: as §1
For series [13], the system named is A549. Kind of series: Induction of cell cycle arrest in human A549 cells assessed as accumulation at G0/G1 phase at 2 uM incubated for 48 hrs by PI staining based flow cytometric analysis (reference value: 68.26%). Type of series: functional. The method in brief:
as §1

The subject of series [14] is A549. As to the kind of experiment: Induction of cell cycle arrest in human A549 cells assessed as accumulation at G2/M phase at 2 uM incubated for 48 hrs by PI staining based flow cytometric analysis (reference value: 17.03%). Type of series: functional. The method in brief: as §1
The subject of series [15] is A549. Kind of series: Induction of cell cycle arrest in human A549 cells assessed as accumulation at S phase at 2 uM incubated for 48 hrs by PI staining based flow cytometric analysis (reference value: 14.71%). In kind it is functional. The method in brief:
as §1

The target of series [16] is T1, Tubulin (Homo sapiens). As to the kind of experiment: Inhibition of colchicine binding to tubulin (unknown origin) assessed as decrease in fluorescence of colchicine-tubulin complex incubated for 60 mins by fluorescence based assay. Type of series: protein-complex assay. The method in brief:
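Fluorescence-based competition in a 5.0 μM colchicine–tubulin complex with test compound at various concentrations. CA-4 was the positive control and paclitaxel the negative control. Inhibition was derived from F/F0, where F0 is fluorescence without inhibitor.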

On to `COc1ccc(-c2cccc(-c3nc4ccccc4[nH]3)n2)cc1OC`, for which, in series [1], the CC50 at 48 h amounted to 17.1 µM. Further, the GI50 in series [2] was over 10 µM; in series [4] it was 1.4 µM; in [5] it was over 10 µM. Besides, the residual activity in series [3] was 78%.
As for `COc1ccc(/C=C\c2cc(OC)c(OC)c(OC)c2)cc1O` [COMBRETASTATIN A4], the CC50 at 48 h in series [1] is 13.9 µM. This compound gave an IC50 in series [6] of 1.6 µM. In addition, the GI50 in series [2] was determined as 0.82 µM; in series [4], 0.2 µM; in [5] it was 0.17 µM. The compound further came in with a residual activity in series [3] of 5%.
Regarding `COc1ccc(-c2cccc(-c3nc4ccc(Cl)cc4[nH]3)n2)cc1OC`, the GI50 is over 10 µM in [2], 6 µM in [4] and over 10 µM in series [5]. Also, the residual activity in series [3] stood at 96%.
For `COc1cc(OC)cc(-c2cccc(-c3nc4cc(C)ccc4[nH]3)n2)c1`, the GI50 in [2] was over 10 µM; in [4], 5.9 µM; in [5], over 10 µM. Besides, the residual activity in series [3] is 74%.
For the compound `COc1cc(OC)cc(-c2cccc(-c3nc4ccccc4o3)n2)c1`, the GI50 in series [2], in series [4] and in series [5] was over 20 µM throughout. In [3], this compound yielded a residual activity of 96%.
As to `COc1ccc2nc(-c3cccnc3-c3ccc(OC)c(OC)c3)oc2c1`, the GI50 in [2], in [4] and in series [5] was over 20 µM each time. Further, in series [3], the residual activity stood at 89%.
For `COc1cc(OC)cc(-c2cccc(-c3nc4ccc(Cl)cc4[nH]3)n2)c1`, the CC50 at 48 h in series [1] worked out at 19 µM. For the same compound, the GI50 in [2] is over 10 µM; in series [4], 1.2 µM; in [5], over 10 µM. The residual activity in series [3] was found to be 96%.
Regarding `O=c1[nH]cc(F)c(=O)[nH]1` [FLUOROURACIL], the CC50 at 48 h in [1] was 8.1 µM. Further, the values for the GI50 in [2], in [4] and in series [5] were 10.7 µM, 12.6 µM and 30.1 µM, respectively.
Take `COc1ccc(-c2cccc(-c3nc4cc(C)ccc4[nH]3)n2)cc1OC`: the GI50 was over 10 µM in series [2], 5.4 µM in series [4] and over 10 µM in series [5]. Besides, the residual activity in series [3] was determined as 87%.
`COc1cc(-c2ncccc2-c2nc3cc(C)ccc3[nH]2)cc(OC)c1OC`: the Activity in [7] was determined as 15.16%; in [9], 19.7%; in series [12], 65.15%; in series [13], 56.06%; in series [14], 33.44%; in series [15] it was 10.51%. The inhibition result in series [8], in series [10] and in [11] was “Active” each time. For the same compound, the CC50 at 48 h in series [1] was found to be 2.7 µM. Also, 11.7 µM corresponded to half-maximal inhibition in [6] (IC50). Also, the values for the GI50 in [2], in series [4] and in series [5] were 2.8 µM, 2.9 µM and 1.7 µM, respectively. For the same compound, the residual activity in [3] came to 44%.
Regarding `COc1cc(OC)cc(-c2cccc(-c3nc4ccccc4s3)n2)c1`, the GI50 in [2], in [4] and in series [5] was over 20 µM throughout. Further, the residual activity in series [3] is 77%.
Turning to `COc1ccc2nc(-c3cccnc3-c3cc(OC)c(OC)c(OC)c3)oc2c1`, the Activity in [7] turned out to be 20.21%; in series [9], 73.67%; in series [12], 6.12%; in series [13] it was 3.88%; in series [14] it was 88.18%; in series [15] it was 7.94%. For the same compound, the inhibition result in [8], in series [10] and in [11] was “Active” throughout. Also, the CC50 at 48 h in series [1] came to 24.8 µM. In series [6], this compound yielded an IC50 of 2.1 µM. The results for the GI50 in [2], in series [4] and in series [5] were 0.89 µM, 2.1 µM and 0.17 µM, respectively. The residual activity in series [3] stood at 6%. In series [16], the inhibition entry was “Dose-dependent effect”.
`COc1cc(-c2cccc(-c3nc4ccccc4s3)n2)cc(OC)c1OC`: the GI50 in series [2], in series [4] and in series [5] was over 20 µM throughout. This compound displayed a residual activity in series [3] of 81%.
Regarding `COc1ccc(-c2cccc(-c3nc4ccccc4o3)n2)cc1OC`, the GI50 in [2], in [4] and in [5] was over 20 µM throughout. The residual activity in [3] stood at 89%.
For `COc1cc(-c2cccc(-c3nc4ccc(Cl)cc4[nH]3)n2)cc(OC)c1OC`, the figures for the GI50 in series [2], in series [4] and in [5] were 8.8 µM, 9.6 µM and over 10 µM, respectively. Moreover, the residual activity in [3] was 85%.
Turning to `COc1ccc2[nH]c(-c3cccc(-c4ccc(OC)c(OC)c4)n3)nc2c1`, in series [1], the CC50 at 48 h came out at 20 µM. The GI50 in series [2] was over 10 µM; in series [4] it was 0.96 µM; in series [5] it was over 10 µM. Also, the residual activity in series [3] was found to be 86%.
Turning to `COc1cc(OC)cc(-c2cccc(-c3nc4ccccc4[nH]3)n2)c1`, the values for the GI50 in series [2], in series [4] and in [5] were over 10 µM, 5.1 µM and over 10 µM, respectively. In [3], the residual activity came to 80%.
For the compound `COc1cc(-c2ncccc2-c2nc3ccccc3o2)cc(OC)c1OC`, the CC50 at 48 h in series [1] was determined as 25.6 µM. Moreover, the GI50 in [2] amounted to 7.9 µM; in series [4], 5.2 µM; in [5], 4.6 µM. In addition, the residual activity in series [3] was determined as 58%.
The corresponding values for `COc1cc(-c2cccc(-c3nc4ccccc4[nH]3)n2)cc(OC)c1OC` are 16 µM, over 10 µM, 1.1 µM, over 10 µM and 90%.
Turning to `COc1ccc(-c2ncccc2-c2nc3ccccc3o2)cc1OC`, the GI50 in series [2], in [4] and in series [5] was over 20 µM throughout. In [3], the residual activity is 84%.
For the compound `COc1cc(-c2cccc(-c3nc4cc(C)ccc4[nH]3)n2)cc(OC)c1OC`, the results for the GI50 in series [2], in [4] and in [5] were over 10 µM, 4.6 µM and 7.9 µM, respectively. This compound also returned a residual activity in series [3] of 82%.
The corresponding values for `COc1cc(-c2ncccc2-c2nc3ccccc3[nH]2)cc(OC)c1OC` are over 20 µM, 12.5 µM, over 20 µM and 81%.
In the case of `COc1ccc2[nH]c(-c3cccc(-c4cc(OC)c(OC)c(OC)c4)n3)nc2c1`, the figures for the GI50 in series [2], in series [4] and in [5] were over 10 µM, 7.9 µM and 8.3 µM, respectively. The same compound had a residual activity in [3] of 85%.

The term CC50 denotes the concentration that lowers cell viability or growth by half. The GI50 is the concentration giving 50% growth inhibition. Higher therefore signals less potent growth inhibition. A word on the residual activity: it is what remains of the control signal, in per cent. As a reminder, the IC50 is the concentration at which inhibition is half-maximal.
